Hsp70 activator = Hsp70 transcriptional activation, primary screen | HeLa Hsp70 promoter luciferase reporter, luminescence; scaled: vehicle 0, proteasome-inhibitor control 100% | activation, % at 10 µM | 200,000 tested, 0.04% active | AID 1203;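 active = activation above the mean across all tested compounds plus 3 SD, cutoff set per campaign, cut at about 5.5% in these data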
NPY Y2 blocker = blocks the human neuropeptide Y Y2 receptor; P49146; AID 793; 140,000 tested, 0.99% active; inhibition, % at 2.7 µM; NPY-Y2 expressing cells, antagonist mode; in the data active = inhibition above about 17%
Wee1 stabilizer = human Wee1 degradation inhibition, primary screen | 220,000 tested, 1.2% active | HeLa Luc-Wee1K328M stability, luciferase luminescence; 100% = proteasome inhibitor MG132 effect | P30291 | reporter increase, % at 5 µM;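 active = activation above the mean of all tested compounds plus 3 SD, set per screening run, cut at about 8.8% in these data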;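 also: cells exposed to compound for 20 h before luminescence read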
Target sequence (P30291 whole entry K328M): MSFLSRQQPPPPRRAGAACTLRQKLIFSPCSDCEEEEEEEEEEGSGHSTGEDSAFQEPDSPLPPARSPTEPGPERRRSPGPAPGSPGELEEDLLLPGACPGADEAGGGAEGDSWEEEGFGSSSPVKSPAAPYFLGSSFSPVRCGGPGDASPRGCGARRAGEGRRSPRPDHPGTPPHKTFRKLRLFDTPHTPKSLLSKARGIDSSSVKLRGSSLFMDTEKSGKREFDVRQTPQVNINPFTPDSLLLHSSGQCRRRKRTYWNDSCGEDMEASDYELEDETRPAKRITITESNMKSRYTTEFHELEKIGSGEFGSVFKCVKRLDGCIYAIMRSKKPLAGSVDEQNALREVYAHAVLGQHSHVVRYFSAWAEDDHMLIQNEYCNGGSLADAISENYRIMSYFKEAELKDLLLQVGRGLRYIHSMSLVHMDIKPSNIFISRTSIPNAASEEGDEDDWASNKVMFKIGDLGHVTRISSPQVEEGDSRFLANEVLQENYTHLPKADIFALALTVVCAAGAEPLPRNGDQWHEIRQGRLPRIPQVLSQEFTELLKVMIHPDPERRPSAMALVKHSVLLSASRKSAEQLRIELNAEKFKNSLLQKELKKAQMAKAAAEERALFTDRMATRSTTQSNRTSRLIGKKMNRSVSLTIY
NPY1 pot ag = human NPY-Y1 potentiation or agonism, primary screen; P25929; NPY-Y1 expressing cells, potentiator/agonist activation; activation, % at 3.6 µM; 220,000 tested, 0.37% active; in the data active = activation above about 33%, passing the limit was not always enough;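 also: cells stimulated with NPY at EC10 then isoproterenol at EC100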
NPY Y1 blocker = blocks the human neuropeptide Y Y1 receptor; AID 1040; HEK293-CNG Y1 cells, membrane potential fluorescence; NPY at EC95, then isoproterenol; inhibition, % at 3.6 µM; 200,000 tested, 1% active;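 active = inhibition above the campaign mean inhibition of all tested compounds plus 3 SD, cut at about 20% in these data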
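System: HEK293 cells with Y1 receptor plus CNG channel / Probe or stimulus: NPY 25 nM then isoproterenol 1 µM plus Ro 20-1724 25 µM / Compound: one concentration, 3.6 µM, in 0.4% DMSO / Schedule: compound incubation 1 h at room temperature, readout 45 min post-stimulation / Measured by: membrane potential fluorescence / Read-out: % inhibition of NPY effect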
NPY-Y2 PAM-ag = potentiates or activates human NPY-Y2 receptor; P49146; cells expressing NPY-Y2, potentiator/agonist read-out; activation, % at 3.6 µM; 220,000 tested, 0.45% active; in the data active = activation above about 27%;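 also: cells stimulated with NPY near EC25 plus isoproterenol at EC100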
Each line names hits and unclear results; the compound was inactive in the other large screens; ! = not active in a repeat. An excerpt weighted towards active compounds, which were near 3% of everything screened.

CCCC(c1nnnn1Cc1ccco1)N1CCN(c2cc(Cl)ccc2C)CC1 (stereo not given)	NPY Y2 blocker 27, NPY Y1 blocker 29
COc1cc(-c2noc(CCCC(=O)Nc3ccc(C(N)=O)cc3)n2)cc(OC)c1OC	Wee1 stabilizer 10 (no result: Hsp70 activator, NPY Y2 blocker, NPY Y1 blocker)
O=C(O)C12CC3CC(C1)CC(n1ncc(NCc4ccco4)c(Cl)c1=O)(C3)C2	Wee1 stabilizer 10.2 (no result: Hsp70 activator, NPY Y2 blocker, NPY Y1 blocker)
COc1ccc(C(=O)NC(NC(=O)c2ccc(OC)c(OC)c2)c2ccccc2F)cc1OC	Wee1 stabilizer 9.9
CC(C)(C)c1ccc(Oc2ccc(NC(=O)c3ccco3)cn2)cc1	NPY1 pot ag 54, NPY-Y2 PAM-ag 58 (no result: Hsp70 activator, NPY Y2 blocker, NPY Y1 blocker)
O=C(CSc1ccccn1)Nc1nc2ccccc2s1	none
Cc1c(O)ccc(C(=O)COc2ccc(F)cc2)c1O	Wee1 stabilizer 10.1
COc1cccc(Nc2nnc(SCC(=O)N(CC(C)C)CC(C)C)s2)c1	none
N#C/C(=C/c1ccccc1[N+](=O)[O-])C(=O)NCc1ccco1	none
Cc1cc(C)c(C(=O)Cn2nc(C)c([N+](=O)[O-])c2C)cc1C	Wee1 stabilizer 10 (no result: NPY Y2 blocker)
COc1ccccc1N1CCN(C(c2ccc(F)cc2)c2nnnn2C(C)C)CC1 (stereo not given)	NPY Y2 blocker 18, NPY Y1 blocker 24
CCn1nccc1C(=O)NC1=C(C#N)CCC1	none
CCOc1ccc2nc(NS(=O)(=O)Cc3ccccc3)sc2c1	NPY Y2 blocker 20, NPY Y1 blocker 23
O=c1ccccn1Cc1c(F)cccc1Cl	none
CCN(CC)S(=O)(=O)c1ccc(N=Nc2c(C)[nH]n(C(N)=S)c2=O)cc1	none
Cc1ccc(OCC(O)Cn2c3ccccc3c3ccccc32)cc1 (stereo not given)	none
COc1ccc(S(=O)(=O)NCCSC(C)(C)C)cc1	none
CC(Sc1nc2nn(-c3ccccc3)c(=O)c-2c2n1CCCCC2)C(N)=O (stereo not given)	none
Cc1ccccc1NC1C=CS(=O)(=O)C1 (stereo not given)	NPY-Y2 PAM-ag 106.9
Cc1nc2sc3c(c2c(=O)n1/N=C/c1ccco1)CCCC3	NPY1 pot ag 104.4, NPY-Y2 PAM-ag 103.4
CC1CC(=O)NN=C1c1ccc(N(C)C)c([N+](=O)[O-])c1 (stereo not given)	NPY Y2 blocker 94, NPY Y1 blocker 78
CCCCCSc1nnc(-c2ccccc2NC(C)=O)c(=O)[nH]1	none (no result: NPY Y2 blocker)
COc1ccc(-c2nnn3c2nc(NCc2ccccc2)c2ccccc23)cc1	none (no result: NPY Y2 blocker)
CCC(Sc1nc2ccccc2o1)C(=O)O (stereo not given)	NPY Y1 blocker 21 (no result: NPY Y2 blocker)
Cc1cc(C)nc(NCC(O)COc2ccccc2C)n1 (stereo not given)	none
O=C(/C=C/c1ccc(Cl)cc1)N1CCN(c2ccc(Cl)cc2[N+](=O)[O-])CC1	NPY Y1 blocker 20.5
COc1ccccc1CN(Cc1nc2ccccc2c(=O)[nH]1)C(=O)Nc1cccc(C)c1	none
c1ccc(Oc2ccc(-c3ccnc4nc(N5CCOCC5)nn34)cc2)cc1	Wee1 stabilizer 9.3 (no result: NPY Y2 blocker)
Cc1noc(NC(=O)c2ccccc2C(F)(F)F)c1C#N	none (no result: NPY Y2 blocker)
Cc1ccc(S(=O)(=O)NN2C(=O)/C(=C/c3cccn3C)SC2=S)cc1	NPY Y1 blocker 28
COc1ccccc1N1CCN(C(c2ccc(C)cc2)c2nnnn2C(C)C)CC1 (stereo not given)	none
O=C1c2ccccc2-c2onc3ccc(NCc4ccco4)c1c23	NPY1 pot ag 53.4, NPY-Y2 PAM-ag 53.1
Cc1cccc(C(=O)N2CCN(c3ccc(C(F)(F)F)cn3)CC2)c1C	none
CCc1ccc(OCC(O)CNC(C)(C)C)cc1 (stereo not given)	NPY1 pot ag 92.7, NPY-Y2 PAM-ag 96.3
N#Cc1sc2nc3c(cc2c1N)CCCC3	none
Cc1c(N=NC2=C(O)CC(C)(C)CC2=O)c(=O)n(-c2ccccc2)n1C	none (no result: NPY Y2 blocker)
CCOC(=O)c1c(C)c(/C=N/Nc2ccccc2)n(C)c1C	none (no result: NPY Y2 blocker)
CCCCOc1nc(N2CCOCC2)nc(C)c1[N+](=O)[O-]	none (no result: Hsp70 activator, NPY Y2 blocker, NPY Y1 blocker)
COc1ccc(/C=N/NC(=O)C(Cc2c[nH]c3ccccc23)NC(=O)OCC(C)C)cc1[N+](=O)[O-] (stereo not given)	NPY Y2 blocker 33.4, NPY Y1 blocker 35.2
Cc1ccc(C2CC(C(F)(F)F)n3nc(C(=O)NCc4c(C)nn(C)c4C)c(Cl)c3N2)cc1 (stereo not given)	NPY1 pot ag 48, NPY-Y2 PAM-ag 39
c1ccc2sc(SN3CCOCC3)nc2c1	none
Cc1ccc(N=Nc2ccc(O)c(/C=N\NC(=O)c3ccc(N)cc3)c2)cc1C	Wee1 stabilizer 9.5
S=C(c1ccc(-c2ccc(Cl)cc2Cl)o1)N1CCCCC1	Wee1 stabilizer 10.2
COc1ccc(C(=O)NCc2nnc(SCC(=O)Nc3nc4ccccc4s3)o2)cc1OC	none
CCc1c(C)sc(NC(=O)/C=C/C(=O)O)c1C(N)=O	none (no result: NPY Y2 blocker)
CN(C)c1ccc(NC(=O)/C=C/c2ccccc2Cl)cc1	none
COc1ccc(S(=O)(=O)N(Cc2ccccc2)Cc2nc(-c3ccccc3)no2)cc1	NPY Y2 blocker 21, NPY Y1 blocker 41
CC(C)CCNCC(O)CON=C1c2ccccc2-c2ccccc21 (stereo not given)	NPY1 pot ag 45, NPY-Y2 PAM-ag 45 (no result: NPY Y2 blocker)
Cc1ccc(C2=Nc3ccc(Br)cc3C(c3ccncc3)=NN2)cc1	none (no result: NPY Y2 blocker)
CCOC(=O)c1c(NC(=O)c2ccc(C)cc2)sc2c1CC(C)(C)OC2	none
COCCNCC(O)CON=C1c2ccccc2-c2ccccc21 (stereo not given)	NPY1 pot ag 101, NPY-Y2 PAM-ag 92 (no result: NPY Y2 blocker)
Cn1c(-c2ccc(CN3CCCCC3)o2)nc2ccccc21	none
O=C1OC(c2ccccc2)=C/C1=C\N1CCOCC1	Wee1 stabilizer 27
CCN(CC)S(=O)(=O)c1ccc(O)c(C(=O)OCC(=O)N2c3ccccc3CC2C)c1 (stereo not given)	none (no result: Hsp70 activator, NPY Y2 blocker, NPY Y1 blocker)
CCOc1ccc(S(=O)(=O)NN2Cc3ccccc3C2=N)cc1	none (no result: NPY Y2 blocker)
O=C(NCCCn1ccnc1)Nc1ccc(Cl)c(Cl)c1	none
Cc1ccc(C(=O)N2CCN(c3cnn(C)c(=O)c3Cl)CC2)cc1	none (no result: NPY Y2 blocker)
COCCCn1c(=N)c(C(=O)NC2CCCCC2)cc2c(=O)n3ccccc3nc21	NPY Y2 blocker 19.9
CNS(=O)(=O)c1cccc(C(=O)OCC(=O)Nc2ccc(Cl)cc2F)c1	Wee1 stabilizer 9.8 (no result: Hsp70 activator, NPY Y2 blocker, NPY Y1 blocker)
Cc1ccc(C)c(NC(=O)c2cc(-c3cccnc3)nc3ccccc23)c1	none (no result: NPY Y2 blocker)
O=C(N/N=C/c1cc(Cl)ccc1O)c1ccc(Br)cc1	none
C(=N\Nc1ncnc2sc3c(c12)CCC3)/c1cccs1	none
CCOc1ccc(Oc2c(/C=N/NC(=O)C3CC3)c(C)nn2-c2ccccc2)cc1	none
COc1cc2cc(CN(C(=O)NC3CCCCC3)C3CCCC3)c(=O)[nH]c2cc1OC	Wee1 stabilizer 8.8
CCCCCCCCC[n+]1cccc2c3ccccc3ccc21	NPY Y2 blocker 18.7, NPY Y1 blocker 55.5
C/C(=C\c1ccccc1)C(=O)N1CCN(c2cccc(C(F)(F)F)c2)CC1	none
CC(=O)Nc1ccc(S(=O)(=O)N2CCN(c3nc(NC4CCCC4)c4ccccc4n3)CC2)cc1	NPY-Y2 PAM-ag 32
CCOC(=O)c1c(C)n(C)c2ccc(O)c(CN(C)C)c12	NPY1 pot ag 75, NPY-Y2 PAM-ag 70

Compound activity: PubChem, The Scripps Research Institute Molecular Screening Center
